Assay results published in ChEMBL document CHEMBL1144395, “Design and synthesis of potent pyridazine inhibitors of p38 MAP kinase” (Bioorg Med Chem Lett, 2005).

Assays:
[1] = Inhibitory activity against c-Jun N-terminal kinase 3 (JNK3); parameters: species or system Homo sapiens
[2] = Inhibitory activity against mitogen-activated protein kinase p38; parameters: species or system Homo sapiens
THP-1 = experiment: Inhibitory concentration against TNF-alpha production in THP-1 cells; format: functional, cell-based; conditions: Homo sapiens
Cell line = experiment: Inhibitory concentration against LPS-induced release of TNF-alpha in human whole blood; format: functional, cell-based
Rattus norvegicus = species on record: Rattus norvegicus; experiment: Effective dose against rat collagen-induced arthritis (CIA) model; format: functional
Mus musculus = species on record: Mus musculus; experiment: Effective dose against murine LPS challenge model; format: functional
Outline: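 Oral dosing to BALB/c mice (n = 5) 1 h before intravenous LPS ([…]); blood taken 90 min after LPS, serum TNF-α measured by ELISA; % inhibition = [(vehicle control − compound)/(vehicle control)] × 100; ED50 derived from this inhibition.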

| Structure (SMILES) | Ki [1] | Ki [2] | IC50 (THP-1) | IC50 (Cell line) | ED50 (Rattus norvegicus) | ED50 (Mus musculus) |
| --- | --- | --- | --- | --- | --- | --- |
| O=C(CO)N[C@H](CNc1cc(-c2ccncc2)c(-c2cccc3ccccc23)nn1)Cc1ccccc1 | 211 nM | 65.9 nM | 661 nM |  |  |  |
| CC(C)C[C@H]1CN(c2cc(-c3ccncc3)c(-c3cccc4ccccc34)nn2)CCN1 | 650 nM | 29.7 nM | 63.6 nM | 547 nM |  |  |
| O=C(CNc1nccc(-c2cc(C3CCNCC3)nnc2-c2cccc(C(F)(F)F)c2)n1)c1ccccc1 | > 10000 nM | 709 nM | 1290 nM |  |  |  |
| CC(Nc1nccc(-c2cc(C3CCNCC3)nnc2-c2cccc(C(F)(F)F)c2)n1)c1ccc(F)cc1 (centres undefined) | > 10000 nM | 10.2 nM | 93.4 nM |  |  |  |
| c1ccc(C[C@@H](CNc2cc(-c3ccncc3)c(-c3cccc4ccccc34)nn2)N2CCCC2)cc1 | 81.5 nM | 9.2 nM | 5.5 nM |  |  |  |
| CC(N)(CNc1cc(-c2ccncn2)c(-c2cccc(C(F)(F)F)c2)nn1)Cc1ccccc1 (centres undefined) | > 10000 nM | 179 nM | 251 nM |  |  |  |
| O=C(CNc1nccc(-c2cc(C3CCNCC3)nnc2-c2cccc(C(F)(F)F)c2)n1)c1ccc(F)cc1 | > 10000 nM | 1770 nM | 1240 nM |  |  |  |
| c1ccc(C[C@H]2CN(c3cc(-c4ccncc4)c(-c4cccc5ccccc45)nn3)CCN2)cc1 | 160 nM | 7.3 nM | 67.6 nM | 240 nM | 2.7 mg/kg | 1.28 mg/kg |
| N[C@H](CNc1cc(-c2ccncn2)c(-c2cccc(C(F)(F)F)c2)nn1)Cc1ccccc1 | > 10000 nM | 56.2 nM | 40.2 nM | 1830 nM |  |  |
| C[C@H](Nc1cc(-c2cc(C3CCNCC3)nnc2-c2cccc(C(F)(F)F)c2)ccn1)c1ccccc1 | 2970 nM | 2.1 nM | 21.5 nM | 5850 nM |  |  |
| O=C(CO)N1CCN(c2cc(-c3ccncc3)c(-c3cccc4ccccc34)nn2)C[C@@H]1Cc1ccccc1 | 72.5 nM | 31.8 nM | 552 nM |  |  |  |
| C[C@H](Nc1nccc(-c2cc(C3CCNCC3)nnc2-c2cccc(C(F)(F)F)c2)n1)c1ccccc1 | 1580 nM | 1.6 nM | 5.3 nM | 1560 nM |  |  |
| N[C@H](CNc1cc(-c2ccncc2)c(-c2cccc3ccccc23)nn1)Cc1ccc(F)cc1 | 1060 nM | 1.8 nM | 92.2 nM | 948 nM |  |  |
| CC(C)N[C@H](CNc1cc(-c2ccncc2)c(-c2cccc3ccccc23)nn1)Cc1ccccc1 | 598 nM | 20.4 nM | 110 nM |  |  |  |
| N[C@H](CNc1cc(-c2ccncc2)c(-c2cccc3ccccc23)nn1)Cc1ccccc1 | 735 nM | 7 nM | 50.1 nM | 165 nM |  |  |
